Only some compounds are listed: those with a hit (about 1.5% of all), similar ones and a draw of the others.
Rin1-Abl PPI inh – inhibitors of human Rin1-Abl protein interaction. inhibition, % at 7.35 µM. 0.4% of 360,000 active. P00519+Q13671. TR-FRET Rin1/Abl binding, biochemical; in the data active means inhibition above about 5%, passing the limit was not always enough
Target sequence (P00519 whole entry, looked up): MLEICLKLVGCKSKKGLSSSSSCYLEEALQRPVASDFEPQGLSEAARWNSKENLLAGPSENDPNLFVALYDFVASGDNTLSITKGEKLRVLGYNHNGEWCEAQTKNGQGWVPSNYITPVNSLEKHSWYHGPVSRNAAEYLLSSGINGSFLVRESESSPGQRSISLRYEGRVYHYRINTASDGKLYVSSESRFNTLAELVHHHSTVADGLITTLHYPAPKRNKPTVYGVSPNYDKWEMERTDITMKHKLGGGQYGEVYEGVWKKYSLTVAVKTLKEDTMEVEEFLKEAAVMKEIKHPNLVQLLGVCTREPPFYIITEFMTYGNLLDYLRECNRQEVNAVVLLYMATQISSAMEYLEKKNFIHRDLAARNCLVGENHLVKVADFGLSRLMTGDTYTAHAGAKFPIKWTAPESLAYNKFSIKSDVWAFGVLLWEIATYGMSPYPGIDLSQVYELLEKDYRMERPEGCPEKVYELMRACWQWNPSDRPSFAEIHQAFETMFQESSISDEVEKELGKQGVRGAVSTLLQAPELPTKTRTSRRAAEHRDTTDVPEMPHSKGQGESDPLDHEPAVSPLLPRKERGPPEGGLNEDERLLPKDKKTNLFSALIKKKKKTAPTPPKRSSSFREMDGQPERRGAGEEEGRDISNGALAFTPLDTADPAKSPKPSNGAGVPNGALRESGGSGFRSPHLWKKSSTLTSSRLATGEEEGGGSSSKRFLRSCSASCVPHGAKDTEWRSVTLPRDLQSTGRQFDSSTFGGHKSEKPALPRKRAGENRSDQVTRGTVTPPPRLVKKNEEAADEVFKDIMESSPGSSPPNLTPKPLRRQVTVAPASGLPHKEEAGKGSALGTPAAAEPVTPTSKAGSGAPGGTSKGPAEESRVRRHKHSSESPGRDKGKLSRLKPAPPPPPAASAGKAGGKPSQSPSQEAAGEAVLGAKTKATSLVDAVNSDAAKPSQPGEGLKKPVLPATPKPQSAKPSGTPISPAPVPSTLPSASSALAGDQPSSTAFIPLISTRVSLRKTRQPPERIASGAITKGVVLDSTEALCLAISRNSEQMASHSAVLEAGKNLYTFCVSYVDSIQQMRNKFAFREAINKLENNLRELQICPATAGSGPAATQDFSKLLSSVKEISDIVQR
Target sequence (Q13671 whole entry, looked up): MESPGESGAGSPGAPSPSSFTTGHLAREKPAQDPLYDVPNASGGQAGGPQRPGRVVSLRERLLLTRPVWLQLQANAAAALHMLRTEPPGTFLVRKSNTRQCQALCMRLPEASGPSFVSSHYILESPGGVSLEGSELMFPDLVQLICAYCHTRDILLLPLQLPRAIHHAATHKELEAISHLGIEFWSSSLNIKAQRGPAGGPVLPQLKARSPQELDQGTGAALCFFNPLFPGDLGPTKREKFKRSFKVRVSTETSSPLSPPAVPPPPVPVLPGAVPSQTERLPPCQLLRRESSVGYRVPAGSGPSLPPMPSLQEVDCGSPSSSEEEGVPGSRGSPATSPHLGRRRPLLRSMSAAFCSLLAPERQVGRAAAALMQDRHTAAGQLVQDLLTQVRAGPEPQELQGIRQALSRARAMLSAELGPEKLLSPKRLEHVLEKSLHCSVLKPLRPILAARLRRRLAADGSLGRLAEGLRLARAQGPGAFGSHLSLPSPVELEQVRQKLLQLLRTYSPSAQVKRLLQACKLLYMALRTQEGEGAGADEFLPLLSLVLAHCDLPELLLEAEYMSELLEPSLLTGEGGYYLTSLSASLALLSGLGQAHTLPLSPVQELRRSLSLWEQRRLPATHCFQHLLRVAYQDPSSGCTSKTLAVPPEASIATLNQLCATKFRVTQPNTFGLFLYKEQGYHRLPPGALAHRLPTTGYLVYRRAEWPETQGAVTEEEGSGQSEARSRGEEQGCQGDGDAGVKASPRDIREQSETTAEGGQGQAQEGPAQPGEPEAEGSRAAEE
PKA-R1A activ – activates the PKA-R1A holoenzyme complex. P00514+P68181. PKA-R1A dissociation, Cy5-IP20 fluorescence polarization; scaled: DMSO 0%, 113 µM cGMP 100%. activation, % at 11.4 µM. 0.083% of 340,000 active;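 active means percent activation above the mean of all tested compounds plus 3 SD, cut at about 19% in these data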;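 further: higher means more PKAc released from R1A so a rise in polarization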
H9c2 protect – protects H9c2 cardiomyocytes from peroxide injury; H2O2 injury protection, ATPLite, 2 h; protection from H2O2 cell death, % at 20 µM; 0.63% of 360,000 active;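 active means compounds giving at least 50% protection of heart cells from peroxide-induced death in the single-dose screen, raw or plate-pattern-corrected value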;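 further: 0% = DMSO wells with peroxide and 100% = DMSO wells without peroxide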
PKA-R2B activ – PKA-R2B complex activation | PKA-R2B holoenzyme dissociation, Cy5-IP20 fluorescence polarization; R2B truncated from residue 108, S112A mutant; 0% DMSO only, 100% 113 µM cGMP | activation, % at 11.4 µM | 0.079% of 340,000 active;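 active means activation above a cutoff set at the mean over all compounds plus 3 SD, cut at about 18% in these data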;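 further: higher means more holoenzyme dissociation and a rise in polarization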
TbMetRS inhib – blocks T. brucei methionyl-tRNA synthetase activity; purified T. brucei MetRS, ATP depletion, Kinase-Glo luminescence; inhibition, % at 11.9 µM; 0.4% of 360,000 active;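 active means inhibition above a per-plate cutoff of the control wells' mean inhibition plus 3 SD, cut at about 5.5% in these data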;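 further: 0% = DMSO wells median and 100% = median of wells with control inhibitor compound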
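Measured by: Kinase-Glo luciferase luminescence reporting remaining unconsumed ATP. Material: purified T. brucei MetRS enzyme. Doses: 11.9 µM compound single dose, 0.9% DMSO. Medium: HEPES buffer containing pyrophosphatase, BSA, spermine, DTT. Times: 15 min preincubation, 2 h reaction, all 25 °C. Reagent: methionine, ATP and bulk E. coli tRNA.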
An asterisk follows results filed as active; / = not tested or not shown.

SMILES	Rin1-Abl PPI inh	PKA-R1A activ	H9c2 protect	PKA-R2B activ	TbMetRS inhib
NCCNC(=O)Cc1cccc(NC(=O)Cc2ccc(Nc3ncnc4c3ncn4[C@@H]3O[C@H](CO)[C@@H](O)[C@H]3O)cc2)c1	17*	-10	2	-1	-1
CC(C)C(=O)NC(=S)Nc1ccccc1N1CCN(C(=O)c2ccc(Cl)cc2)CC1	-2	-4	52*	-7	0
O=S(=O)(c1ccc(NC(=S)NN=Cc2ccccc2O)cc1)N1CCCCC1	2	-2	29	-4	0
O=CN/N=C/c1c(O)ccc2ccccc12	-3	5	30	-2	0
CC1CCN(S(=O)(=O)CCNC(=O)c2ccc3c(c2)OCO3)CC1	-2	-9	-6	-5	0
COc1nc(C)nc(C)c1Oc1ccc(Cl)cc1Cl	0	/	-4	/	3
Cc1ccc(O)c(CNCCNCc2cc(C)ccc2O)c1	1	-8	65*	-6	0
COc1ccc(-n2c(O)c(/C=N/Nc3nc(C)cc(C)n3)c3ccccc3c2=O)cc1OC	-3	-3	62*	-10	0
O=C(c1ccoc1)N1CCN(c2cc(-c3cccnc3)nc3cc(-c4cccc(Cl)c4)nn23)CC1	-4	-3	17	-13	-1
CCN(CC(=O)Nc1c(F)cccc1F)C(=O)CCc1nc2ccccc2c(=O)[nH]1	0	-4	64*	0	0
COc1cc(OC)cc(C(=O)Nc2ccc(C(=O)Nc3ccccc3OC)cc2)c1	2	-5	51*	-4	0
CC(C)(C)NC(=O)CN(C(=O)C1(C)CC(=O)N=C2C=CC=CN21)C1CCCC1 (stereo unspecified)	-1	0	0	3	0
COc1cccc(C(=O)OCC(=O)NC23CC4CC(CC(C4)C2)C3)c1	6	0	-2	1	0
CCCCC(OC(=O)CN1C(=O)COc2ccccc21)C(=O)NC1CCCCC1 (stereo unspecified)	4	-14	1	7	-1
COc1ccc(NC(=O)CN(C)S(=O)(=O)c2ccccc2)cc1	0	-1	1	-7	0
CCOC(=O)C(=O)Nc1nnc(Cc2ccc(OC)c(OC)c2)s1	1	-7	8	3	-1
COc1cc(CN2CC(=O)N(c3cc(Cl)ccc3C)C2=S)cc(OC)c1OC	1	0	-3	-2	0
NNc1nc(Nc2ccccc2)nc(Nc2ccccc2)n1	2	-4	20	-5	1
COc1ccc2[nH]c(=O)c(-c3nnn(-c4ccc(F)cc4)n3)cc2c1	-6	3	56*	-7	0
Cc1ccc2c(c1)[nH]c1c(N3CCN(Cc4ccccc4)CC3)ncnc12	2	-3	-21	2	0
CC1=C(C(=O)Nc2cc(C(=O)N3CCC(C)CC3)ccc2C)SCCO1	-6	-4	1	-16	-1
CCOc1ccc(CN(C(=O)c2cc(=O)c3cc(C)cc(C)c3o2)C2CCS(=O)(=O)C2)cc1 (stereo unspecified)	-1	0	9	-6	0
CCOC(=O)c1cc2c(ccc3ccccc32)oc1=O	-4	-6	9	-7	-1
Cc1cc(C)c2nc3nc(C)c(C)cc3c(N)c2c1	-8	-2	2	1	0
C(=N\Nc1nc2ccccc2[nH]1)/c1ccc2c(c1)OCO2	-1	0	3	2	4
SMILES	Rin1-Abl PPI inh	PKA-R1A activ	H9c2 protect	PKA-R2B activ	TbMetRS inhib
Cc1nc(-n2[nH]c3c(c2=O)CCCC3)[nH]c(=O)c1Cc1ccccc1	-5	-2	70*	-1	0
CC1(C(=O)Nc2cccc(OC(F)(F)F)c2)Cc2c(-c3ccc(C(N)=O)cc3)ccnc2O1 (stereo unspecified)	-6	/	56*	/	1
COc1ccc(CN(C(=O)c2ccc3c(c2)OCCO3)C(C(=O)NC2CCCCC2)c2ccc3ncccc3c2)cc1 (stereo unspecified)	1	2	18	-2	0
CCCC(=O)Nc1cc(C)c2c(=O)oc3ccccc3c2n1	1	-8	104*	-7	0
CN1CCN(c2nc(-c3ccccc3O)nc3ccccc23)CC1	-5	7	25	-4	-1
C=CCNc1oc(-c2ccc(Cl)cc2)nc1C#N	0	-13	52*	-23	0
CCOc1nc(Nc2ccc(OC)cc2OC)nc(OCC)n1	2	4	-5	7	-1
COc1ccccc1CNC(=S)Nc1ccc(S(N)(=O)=O)cc1	-2	-11	0	1	-1
Cc1ncc(CO)c2cc(C(=O)Nc3ccccc3Cl)c(=Nc3cccc(C(N)=O)c3)oc12	3	3	61*	4	0
CN1CCc2c(c3c(n2C)CCN(C)C3c2ccc(F)cc2)C1c1ccc(F)cc1 (stereo unspecified)	-2	2	4	3	-1
O=c1c(O)c(-c2cccs2)oc2ccccc12	-4	-5	30	5	0
CN(C(=O)COC(=O)/C=C/c1ccc(C(F)(F)F)cc1)C1CCS(=O)(=O)C1 (stereo unspecified)	-1	-5	-6	6	0
O=c1[nH]c(NCc2ccccc2)nc2c1CCCC2	2	5	53*	5	2
O=C(NCCCN1CCCC1=O)c1c(O)nc2sccn2c1=O	-1	-7	2	2	0
O=C(N/N=C/c1ccc(-c2cccc([N+](=O)[O-])c2)o1)c1ccc([N+](=O)[O-])cc1	-2	-15	72*	0	-1
O=C(CN1CCN(c2ccccn2)CC1)Nc1ccc([N+](=O)[O-])cc1C(=O)Nc1ccccc1F	-1	15	63*	-1	0
CCOC(=O)c1cnc(Nc2nc3ccccc3o2)nc1CSc1nnc(C)s1	-1	5	60*	-6	0
CCOc1ccc(C(C(=O)NCC2CCCO2)N(Cc2cccs2)C(=O)c2snc(C(N)=O)c2N)cc1 (stereo unspecified)	2	9	68*	1	0
O=C(CCc1c[nH]c2ccccc12)N1CCN(S(=O)(=O)c2ccc(F)cc2)CC1	0	-1	-2	5	0

Source: PubChem (several laboratories)
